Screening data (PubChem BioAssay)
DENV2 CPE rescue: inhibitors of DENV2 cytopathic effect | DENV2-infected cells, cytopathic effect rescue, plate reader | CPE inhibition, % at 9.99 µM | hit rate 1.7% among 350,000 | AID 651640; in the data active = CPE inhibition above about 20%, passing the limit was not always enough; tested in BHK-21 cells;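 note: 0% = median of neutral control wells and 100% = median of positive control wells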
ERp5 inh: inhibitors of human ERp5. Q15084. ERp5 insulin aggregation, absorbance 650 nm, 90 min. inhibition, % at 9.99 µM. hit rate 0.05% among 350,000. AID 651711;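 active = mean replicate inhibition above about 25%, with every replicate also reaching it, limit read from the data, passing the limit was not always enough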
Target sequence (Q15084 whole entry, looked up): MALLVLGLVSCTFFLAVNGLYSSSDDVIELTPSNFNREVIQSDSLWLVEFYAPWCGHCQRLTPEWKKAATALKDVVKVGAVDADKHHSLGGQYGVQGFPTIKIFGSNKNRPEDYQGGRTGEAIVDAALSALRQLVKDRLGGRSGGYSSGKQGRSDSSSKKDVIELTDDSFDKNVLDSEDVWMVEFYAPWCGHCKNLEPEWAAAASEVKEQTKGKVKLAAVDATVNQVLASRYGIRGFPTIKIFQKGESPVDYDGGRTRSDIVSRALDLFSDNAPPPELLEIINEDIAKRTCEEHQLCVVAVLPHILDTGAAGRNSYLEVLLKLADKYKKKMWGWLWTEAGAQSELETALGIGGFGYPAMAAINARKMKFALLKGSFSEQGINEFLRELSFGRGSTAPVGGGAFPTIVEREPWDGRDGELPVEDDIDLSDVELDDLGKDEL
Cneo AK release: causes C. neoformans cell lysis. lysis activity, % at 15 µM. hit rate 0.2% among 360,000. adenylate kinase release luminescence, 4 h; normalised: neutral wells 0, clomiphene wells 100;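 active = mean lysis activity across replicates of at least 80%, whatever share of replicates individually reach that level; inactive = mean lysis activity below 80%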
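read-out = cell lysis signal | test system = log-phase Cryptococcus neoformans yeast cells | input = cells at 5 × 10^6 per mL | medium = fresh YPD growth medium | signal = luminescent adenylate kinase detection reagent | timing = 4 h at 37 °C static, read 1 h later | dosing = single dose | controls = Clomiphene as positive lysis control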
PDI turbidity: PDI (human) enzyme inhibition; inhibition, % at 10 µM; PDI insulin aggregation turbidity, A650, 90 min; hit rate 0.052% among 350,000;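 active = mean inhibition across replicates of 30% or more, whatever share of single replicates reach that level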
CFTR F508del cor: CFTR F508del correction in bronchial cells. hit rate 0.36% among 350,000. activity (quench increase), % at 7.58 µM. CFBE cells, YFP halide quenching; stimulated with forskolin plus potentiator P3; % fluorescence drop versus neutral controls;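 active = mean added fluorescence quench of at least 8% versus neutral control, with both replicates also reaching 8%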;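 note: cells transiently co-express mutant CFTR-F508del with the halide-sensitive YFP; corrector assay measuring rescue of mutant channel to the surface after 24 h compound exposure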
Statin myotox sup: suppressors of simvastatin-induced myotoxicity in C2C12 myotubes | ATP luminescence, 48 h; scaled: DMSO 0, geranylgeraniol control 100 | hit rate 0.78% among 330,000 | rescue of ATP level, % at 7.49 µM;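 active = mean ATP rescue above about 67%, or every replicate alone reaching that limit, limit read from the data, passing the limit was not always enough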;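 note: myotubes were challenged with 10 µM simvastatin during compound exposure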
Numbers without * were called inactive. A selection: hits, their analogues and other compounds. The true share with any hit is near 2.3%.

How did CN(C)C(=O)c1ccc(-c2ccc([C@H]3[C@@H](CO)N4CCCCN(C(=O)C5CCCC5)C[C@@H]34)cc2)cc1 do in these assays?
DENV2 CPE rescue: -1; ERp5 inh: -2; Cneo AK release: 1; CFTR F508del cor: -3

Results for Cc1ccc(C(=O)O/N=C(\N)c2ccccn2)cc1 ?
DENV2 CPE rescue: 29*; ERp5 inh: -1; Cneo AK release: -10; PDI turbidity: 0; CFTR F508del cor: -1; Statin myotox sup: -97

Results for Cc1ccc(CNC(=O)CSc2ccc(-c3cccs3)nn2)cc1 ?
DENV2 CPE rescue: 20*; ERp5 inh: -2; Cneo AK release: 17; PDI turbidity: -9; CFTR F508del cor: 1

What do the screens show for `C[C@@H]1CCCCO[C@@H](CN(C)Cc2ccc(C(=O)O)cc2)[C@@H](C)CN([C@@H](C)CO)C(=O)c2cc(NC(=O)Nc3cccc4ccccc34)ccc2O1`?
DENV2 CPE rescue: -1; ERp5 inh: 2; Cneo AK release: -2; CFTR F508del cor: 1

Results for CCCC#Cc1ccc2c(c1)O[C@@H](CN(C)C)[C@@H](C)CN([C@@H](C)CO)S2(=O)=O ?
DENV2 CPE rescue: -6; ERp5 inh: 4; Cneo AK release: 101*; CFTR F508del cor: -1; Statin myotox sup: 26

How did CSc1cccc(NC(=O)C2CCCN(S(=O)(=O)c3ccc(F)cc3)C2)c1 (stereo not given) do in these assays?
Cneo AK release: 0; PDI turbidity: -6

What do the screens show for `O=C(OCc1ccccc1)c1ccc(NCc2cc(O)ccc2O)cc1`?
DENV2 CPE rescue: -4; ERp5 inh: -5; PDI turbidity: -4; CFTR F508del cor: -1

What do the screens show for `N#CCCN(C(=O)COC(=O)c1ccc2c(c1)OCO2)c1ccccc1`?
DENV2 CPE rescue: 6; ERp5 inh: -5; Cneo AK release: 1; PDI turbidity: -7; CFTR F508del cor: 0; Statin myotox sup: -1

How did C[C@@H]1CN([C@@H](C)CO)C(=O)c2cc(NC(=O)Nc3ccc4c(c3)OCO4)ccc2O[C@@H](C)CCCCO[C@H]1CN(C)C(=O)c1ccccc1 do in these assays?
DENV2 CPE rescue: 9; ERp5 inh: 3; Cneo AK release: 1; CFTR F508del cor: 1

Results for O=C(C[C@@H]1CC[C@@H]2[C@H](COC[C@H](O)CN2C(=O)c2ccccn2)O1)NC1CCC1 ?
DENV2 CPE rescue: 3; ERp5 inh: -3; Cneo AK release: 1; CFTR F508del cor: 2; Statin myotox sup: -6

How did COc1cc(C(=O)OCCc2cc3ccccc3c(=O)o2)cc(OC)c1OC do in these assays?
DENV2 CPE rescue: -5; ERp5 inh: 9; Cneo AK release: 6; PDI turbidity: 12; CFTR F508del cor: 11*; Statin myotox sup: 3

Results for CC1(C)Cc2nc3sc4c(SCC(=O)NCc5ccco5)ncnc4c3cc2CO1 ?
Cneo AK release: -5; PDI turbidity: -8

What do the screens show for `CC(OC(=O)C1CC(=O)N(Cc2ccco2)C1)C(=O)Nc1cccc(C#N)c1` (stereo not given)?
DENV2 CPE rescue: 21*; ERp5 inh: 11; Cneo AK release: -11; PDI turbidity: -7; CFTR F508del cor: 2; Statin myotox sup: 6

How did C[C@H](CO)N1C[C@H](C)[C@@H](CN(C)Cc2cccnc2)Oc2cc(C#CC3CCCC3)ccc2S1(=O)=O do in these assays?
DENV2 CPE rescue: 13; ERp5 inh: -3; Cneo AK release: -3; CFTR F508del cor: -6; Statin myotox sup: -111

What do the screens show for `O=S(=O)(c1ccccc1F)N1CC[C@@H]2[C@H]1c1cc(-c3ccccc3F)ccc1N[C@@H]2CO`?
DENV2 CPE rescue: 40*; ERp5 inh: -4; Cneo AK release: 52; CFTR F508del cor: 2; Statin myotox sup: -12

Results for CO[C@H]1CN(C)C(=O)c2cc(NC(=O)Nc3cccc(Cl)c3)ccc2OC[C@H](C)NC[C@H]1C ?
DENV2 CPE rescue: 1; ERp5 inh: -5; Cneo AK release: 0; CFTR F508del cor: -2; Statin myotox sup: -25

What do the screens show for `Cc1noc(C)c1NC(=O)Nc1cccc2c1O[C@@H](CN(C)S(=O)(=O)c1ccc(F)cc1)[C@@H](C)CN([C@@H](C)CO)C2=O`?
DENV2 CPE rescue: 89*; ERp5 inh: 7; Cneo AK release: 57; CFTR F508del cor: 1; Statin myotox sup: 0

How did Cc1noc(C)c1NC(=O)N(C)C[C@H]1Oc2cc(C#CCC3CCCC3)ccc2S(=O)(=O)N([C@@H](C)CO)C[C@@H]1C do in these assays?
DENV2 CPE rescue: -4; ERp5 inh: -5; Cneo AK release: 0; CFTR F508del cor: 10*; Statin myotox sup: 3
